Laboratory results reported in ChEMBL document CHEMBL1124215, “Improved delivery through biological membranes. 26. Design, synthesis, and pharmacological activity of a novel chemical delivery system for beta-adrenergic blocking agents” (1988).

Key:
Oryctolagus cuniculus [1] = experiment: Percentage change of IOP in rabbits after 6 hr administration (1%) of compound; format: functional
In short: (§1)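 Rabbits received 1% or 2.5% drug solution in pH 7.4 buffer or saline in both eyes, at least four per group. A control group of at least three rabbits received carrier only. IOP was read by pneumatonometer in unrestrained, unanesthetized animals after one drop of 0.5% propacaine diluted 1:2 with saline. Readings were taken at 30 and 60 min and at 2–8 h. Values are mean ± SE, with significance by Student's t test.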

Oryctolagus cuniculus [2] = experiment: Percentage change of IOP in rabbits after 8 hr administration (1%) of compound; format: functional; in short: as §1
Oryctolagus cuniculus [3] = experiment: Percentage change of IOP in rabbits after 2 hr administration (1%) of compound; format: functional
In short: (§2)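 IOP was read by pneumatonometer in unrestrained, unanesthetized rabbits after local propacaine drops. Drug was given as a 1% or 2.5% solution in pH 7.4 buffer or saline to both eyes, at least four rabbits per group; controls (at least three) received carrier only. Readings were taken at 30 and 60 min and at 2, 3, 4, 6 and 8 h. Values are mean ± SE; Student's t test.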

Oryctolagus cuniculus [4] = experiment: Percentage change of IOP in rabbits after 30 min administration (1%) of compound; format: functional; in short: as §1
Oryctolagus cuniculus [5] = experiment: Percentage change of IOP in rabbits after 3h administration (1%) of compound; format: functional; in short: as §1
Oryctolagus cuniculus [6] = experiment: Percentage change of IOP in rabbits after 4 hr administration (1%) of compound; format: functional; in short: as §1
Oryctolagus cuniculus [7] = experiment: Percentage change of IOP in rabbits after 5 hr administration (1%) of compound; format: functional; in short: as §1
Oryctolagus cuniculus [8] = experiment: Percentage change of IOP in rabbits after 0 min administration (1%) of compound; format: functional; in short: as §2
Oryctolagus cuniculus [9] = experiment: Percentage change of IOP in rabbits after 1 hr administration (1%) of compound; format: functional; in short: as §2
Oryctolagus cuniculus [10] = experiment: Effect on IOP of rabbits 0 min after administration (1%); format: functional; in short: as §2
Oryctolagus cuniculus [11] = experiment: Effect on IOP of rabbits 1 hr after administration (1%); format: functional; in short: as §2
Oryctolagus cuniculus [12] = experiment: Effect on IOP of rabbits 2 hr after administration (1%); format: functional; in short: as §2
Oryctolagus cuniculus [13] = experiment: Effect on IOP of rabbits 30 mins after administration (1%); format: functional; in short: as §2
Oryctolagus cuniculus [14] = experiment: Effect on IOP of rabbits 3h after administration (1%); format: functional; in short: as §2
Oryctolagus cuniculus [15] = experiment: Effect on IOP of rabbits 4 hr after administration (1%); format: functional; in short: as §2
Oryctolagus cuniculus [16] = experiment: Effect on IOP of rabbits 5 hr after administration (1%); format: functional
Oryctolagus cuniculus [17] = experiment: Effect on IOP of rabbits 6 hr after administration (1%); format: functional; in short: as §2
Oryctolagus cuniculus [18] = experiment: Concentration of propranolone oxime in cornea of rabbit after 30 min administration of compound; format: functional, organism-based
In short: (§3)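 Adult male New Zealand albino rabbits (2.5–3.5 kg), at least four per time point. 100 µL of a 1% solution in saline was instilled topically into both eyes. Animals were killed at 30, 60 or 120 min. Cornea and iris-ciliary body were homogenized in methanol to 10% homogenates and deproteinized by centrifugation. Aqueous humor was analysed undiluted. HPLC was calibrated against spiked control-rabbit tissue. Values are mean ± SE, µg/g.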

Oryctolagus cuniculus [19] = experiment: Concentration of propranolone oxime in cornea of rabbit after 60 min administration of compound; format: functional, organism-based; in short: as §3
Oryctolagus cuniculus [20] = experiment: Concentration of propranolone oxime in iris-ciliary body of rabbit after 30 min administration of compound; format: functional, organism-based; in short: as §3
Oryctolagus cuniculus [21] = experiment: Concentration in aqueous humor of rabbit after 60 min administration of compound; format: functional, organism-based; conditions: Aqueous humor of eyeball; in short: as §3
Oryctolagus cuniculus [22] = experiment: Concentration in cornea of rabbit after 120 min administration of compound; format: functional, organism-based; in short: as §3
Oryctolagus cuniculus [23] = experiment: Percentage change of IOP in rabbits after 60 min administration (1%) of compound; format: functional; in short: as §1
Oryctolagus cuniculus [24] = experiment: Percentage change of IOP in rabbits after 60 min administration (2.5%) of compound; format: functional; in short: as §1
Oryctolagus cuniculus [25] = experiment: Percentage change of IOP in rabbits after 6 hr administration (2.5%) of compound; format: functional; in short: as §1
Oryctolagus cuniculus [26] = experiment: Percentage change of IOP in rabbits after 8 hr administration (2.5%) of compound; format: functional; in short: as §1
Oryctolagus cuniculus [27] = experiment: Percentage change of IOP in rabbits after 2 hr administration (2.5%) of compound; format: functional; in short: as §2
Oryctolagus cuniculus [28] = experiment: Percentage change of IOP in rabbits after 30 min administration (2.5%) of compound; format: functional; in short: as §1
Oryctolagus cuniculus [29] = experiment: Percentage change of IOP in rabbits after 3h administration (2.5%) of compound; format: functional; in short: as §1
Oryctolagus cuniculus [30] = experiment: Percentage change of IOP in rabbits after 0 min administration (2.5%) of compound; format: functional; in short: as §2
Oryctolagus cuniculus [31] = experiment: Concentration in cornea of rabbit after 30 min administration of compound; format: functional, organism-based; in short: as §3
Oryctolagus cuniculus [32] = experiment: Concentration in cornea of rabbit after 60 min administration of compound; format: functional, organism-based; in short: as §3
Oryctolagus cuniculus [33] = experiment: Concentration in iris -ciliary body of rabbit after 30 min administration of compound; format: functional, organism-based; in short: as §3
Oryctolagus cuniculus [34] = experiment: Concentration in iris-ciliary body of rabbit after 120 min administration of compound; format: functional, organism-based; in short: as §3
Oryctolagus cuniculus [35] = experiment: Concentration of propranolone oxime in aqueous humor of rabbit after 30 min administration of compound; format: functional, organism-based; conditions: Aqueous humor of eyeball; in short: as §3
Oryctolagus cuniculus [36] = experiment: Concentration of propranolone oxime in aqueous humor of rabbit after 60 min administration of compound; format: functional, organism-based; conditions: Aqueous humor of eyeball; in short: as §3
Oryctolagus cuniculus [37] = experiment: Effect on IOP of rabbits 0 min after administration (2.5%); format: functional; in short: as §2
Oryctolagus cuniculus [38] = experiment: Effect on IOP of rabbits 2hmin after administration (2.5%); format: functional; in short: as §2
Oryctolagus cuniculus [39] = experiment: Effect on IOP of rabbits 30 mins after administration (2.5%); format: functional; in short: as §2
Oryctolagus cuniculus [40] = experiment: Effect on IOP of rabbits 3h after administration (2.5%); format: functional; in short: as §2
Oryctolagus cuniculus [41] = experiment: Effect on IOP of rabbits 4 hr after administration (2.5%); format: functional; in short: as §2
Oryctolagus cuniculus [42] = experiment: Effect on IOP of rabbits 60 mins after administration (1%); format: functional; in short: as §2
Oryctolagus cuniculus [43] = experiment: Effect on IOP of rabbits 60 mins after administration (2.5%); format: functional; in short: as §2
Oryctolagus cuniculus [44] = experiment: Effect on IOP of rabbits 6 hr min after administration (1%); format: functional; in short: as §2
Oryctolagus cuniculus [45] = experiment: Effect on IOP of rabbits 6 hr min after administration (2.5%); format: functional; in short: as §2
Oryctolagus cuniculus [46] = experiment: Effect on IOP of rabbits 8 hr min after administration (1%); format: functional; in short: as §2
Oryctolagus cuniculus [47] = experiment: Effect on IOP of rabbits 8 hr min after administration (2.5%); format: functional; in short: as §2
Oryctolagus cuniculus [48] = experiment: Percentage change of IOP in rabbits after 4 hr administration (2.5%) of compound; format: functional; in short: as §1
Oryctolagus cuniculus [49] = experiment: Concentration in iris -ciliary body of rabbit after 60 min administration of compound; format: functional, organism-based; in short: as §3

CC(C)(C)NC[C@H](O)COc1nsnc1N1CCOCC1 (stereo in doubt; 1b) [TIMOLOL]
Change (Oryctolagus cuniculus [1]): 12.4%
Change (Oryctolagus cuniculus [2]): >9.8%
Change (Oryctolagus cuniculus [3]): 6.78%
Change (Oryctolagus cuniculus [4]): >-10.93%
Change (Oryctolagus cuniculus [5]): 14.3%
Change (Oryctolagus cuniculus [6]): 14.8%
Change (Oryctolagus cuniculus [7]): 16.9%
Change (Oryctolagus cuniculus [8]): 0%
Change (Oryctolagus cuniculus [9]): 6.65%
IOP (Oryctolagus cuniculus [10]): 29.19 mmHg
IOP (Oryctolagus cuniculus [11]): 27.25 mmHg
IOP (Oryctolagus cuniculus [12]): 27.21 mmHg
IOP (Oryctolagus cuniculus [13]): 26 mmHg
IOP (Oryctolagus cuniculus [14]): 25 mmHg
IOP (Oryctolagus cuniculus [15]): 24.88 mmHg
IOP (Oryctolagus cuniculus [16]): 24.25 mmHg
IOP (Oryctolagus cuniculus [17]): 25.58 mmHg

CC(C)NC/C(COc1cccc2ccccc12)=N\O
Concentration (Oryctolagus cuniculus [18]): 23.8 µg/g
Concentration (Oryctolagus cuniculus [19]): 16.4 µg/g
Concentration (Oryctolagus cuniculus [20]): 7.8 µg/g
Concentration (Oryctolagus cuniculus [21]): 0.7 µg/g
Concentration (Oryctolagus cuniculus [22]): 1.1 µg/g
Change (Oryctolagus cuniculus [23]): >-11.51%
Change (Oryctolagus cuniculus [24]): -10%
Change (Oryctolagus cuniculus [1]): -7.08%
Change (Oryctolagus cuniculus [25]): >-9.23%
Change (Oryctolagus cuniculus [2]): 0.5%
Change (Oryctolagus cuniculus [26]): -0.77%
Change (Oryctolagus cuniculus [3]): -15.8%
Change (Oryctolagus cuniculus [27]): -13.08%
Change (Oryctolagus cuniculus [4]): -3.23%
Change (Oryctolagus cuniculus [28]): 1.92%
Change (Oryctolagus cuniculus [5]): -16.2%
Change (Oryctolagus cuniculus [29]): >-18.46%
Change (Oryctolagus cuniculus [6]): -20.1%
Change (Oryctolagus cuniculus [8]): 0%
Change (Oryctolagus cuniculus [30]): 0%
Concentration (Oryctolagus cuniculus [31]): 1.7 µg/g
Concentration (Oryctolagus cuniculus [32]): 1.1 µg/g
Concentration (Oryctolagus cuniculus [33]): 2.1 µg/g
Concentration (Oryctolagus cuniculus [34]): 0.4 µg/g
Concentration (Oryctolagus cuniculus [35]): 0.8 µg/g
Concentration (Oryctolagus cuniculus [36]): 0.8 µg/g
IOP (Oryctolagus cuniculus [37]): 26 mmHg
IOP (Oryctolagus cuniculus [10]): 27.8 mmHg
IOP (Oryctolagus cuniculus [12]): 23.4 mmHg
IOP (Oryctolagus cuniculus [38]): 22.6 mmHg
IOP (Oryctolagus cuniculus [13]): 26.9 mmHg
IOP (Oryctolagus cuniculus [39]): 26.5 mmHg
IOP (Oryctolagus cuniculus [14]): 23.3 mmHg
IOP (Oryctolagus cuniculus [40]): 21.2 mmHg
IOP (Oryctolagus cuniculus [15]): 22.2 mmHg
IOP (Oryctolagus cuniculus [41]): 20.4 mmHg
IOP (Oryctolagus cuniculus [42]): 24 mmHg
IOP (Oryctolagus cuniculus [43]): 23.4 mmHg
IOP (Oryctolagus cuniculus [44]): 25.8 mmHg
IOP (Oryctolagus cuniculus [45]): 23.6 mmHg
IOP (Oryctolagus cuniculus [46]): 27.9 mmHg
IOP (Oryctolagus cuniculus [47]): 25.8 mmHg
Change (Oryctolagus cuniculus [48]): -21.5%
Concentration (Oryctolagus cuniculus [49]): 1.8 µg/g
